Source: ChEMBL document CHEMBL1157912, “Impact of nature and length of linker incorporated in agonists on toll-like receptor 9-mediated immune responses” (J Med Chem, 2010)
Calls of active or inactive are those of the source. The rule behind the calls is not given here.

Assays:
[1] = biological target: T1, Toll-like receptor 9 (Mus musculus) (UniProt Q9EQU3); test: Induction of TLR9-mediated IL12 production in C57BL/6 mouse spleen cells after 24 hrs by ELISA; assay type: cell-based
T1 sequence (whole entry): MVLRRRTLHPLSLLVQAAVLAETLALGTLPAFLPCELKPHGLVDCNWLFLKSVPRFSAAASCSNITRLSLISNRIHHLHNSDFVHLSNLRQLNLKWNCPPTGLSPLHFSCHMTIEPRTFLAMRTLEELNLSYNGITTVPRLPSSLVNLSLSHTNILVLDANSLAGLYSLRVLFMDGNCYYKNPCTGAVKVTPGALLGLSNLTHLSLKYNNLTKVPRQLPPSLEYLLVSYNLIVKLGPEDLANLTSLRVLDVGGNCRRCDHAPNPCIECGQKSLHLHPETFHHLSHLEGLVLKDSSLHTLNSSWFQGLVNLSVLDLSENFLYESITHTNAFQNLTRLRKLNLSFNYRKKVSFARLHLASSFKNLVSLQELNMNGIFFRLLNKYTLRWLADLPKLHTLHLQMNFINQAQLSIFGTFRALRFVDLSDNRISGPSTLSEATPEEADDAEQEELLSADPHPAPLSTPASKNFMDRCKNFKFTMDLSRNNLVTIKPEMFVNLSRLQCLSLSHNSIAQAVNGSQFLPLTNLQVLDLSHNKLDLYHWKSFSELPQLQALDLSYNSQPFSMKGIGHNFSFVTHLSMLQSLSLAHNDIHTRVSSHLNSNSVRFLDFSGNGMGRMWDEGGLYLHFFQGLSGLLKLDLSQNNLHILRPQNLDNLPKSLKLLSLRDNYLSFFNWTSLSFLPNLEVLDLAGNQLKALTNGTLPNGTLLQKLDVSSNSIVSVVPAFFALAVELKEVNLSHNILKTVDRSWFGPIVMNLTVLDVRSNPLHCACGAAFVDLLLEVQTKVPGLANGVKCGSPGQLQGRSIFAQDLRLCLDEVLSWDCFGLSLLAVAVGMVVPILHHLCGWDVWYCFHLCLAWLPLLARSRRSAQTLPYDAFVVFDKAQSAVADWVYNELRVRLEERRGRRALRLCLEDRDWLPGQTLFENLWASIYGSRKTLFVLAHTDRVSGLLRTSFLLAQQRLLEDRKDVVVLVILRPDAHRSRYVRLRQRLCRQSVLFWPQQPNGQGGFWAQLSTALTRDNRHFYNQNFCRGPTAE
Outline: (§1)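 C57BL/6 mouse spleen cells were cultured with agonists at 0.1, 0.3, 1, 3 and 10 μg/mL for 24 h. Secreted IL-12 and IL-6 in the supernatants were measured by ELISA. Values are averages of triplicate wells from one representative of at least two independent experiments.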

[2] = system: Mus musculus; test: Immunostimulatory activity in C57BL/6 mouse assessed as increase in serum IL12 level at 1 mg/kg, sc after 2 hrs by ELISA; assay type: functional, organism-based; parameters: dose 1 mg/kg
Outline: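 Female C57BL/6 mice (n=3) received a single subcutaneous agonist dose of 1 mg/kg. Blood was taken by retro-orbital bleeding 2 h later, and serum IL-12 was measured by sandwich ELISA. Values are the mean of three mice ± SD.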

[3] = biological target: T1, Toll-like receptor 9 (Mus musculus); test: Activation of mouse TLR9 expressed in HEK293 cells assessed as induction of NF-kappaB activity after 18 hrs by SEAP assay; assay type: cell-based
Outline: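 HEK293 cells stably expressing mouse TLR9 were grown in DMEM with 10% heat-inactivated FBS. At 80% confluence they were transiently transfected with a SEAP reporter plasmid (100 ng/well, lipofectamine) for 6 h. Medium was then replaced and agonists were added for 18 h. Supernatant SEAP was read with QuantiBlue substrate at 620-645 nm. Results are expressed as fold NF-κB activity over PBS control.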

[4] = biological target: T1, Toll-like receptor 9 (Mus musculus); test: Induction of TLR9-mediated IL6 production in C57BL/6 mouse spleen cells after 24 hrs by ELISA; assay type: cell-based; outline: as §1
[5] = biological target: T2, Toll-like receptor 9 (Homo sapiens) (UniProt Q9NR96); test: Induction of TLR9-mediated human B cell proliferation assessed as [3H]thymidine uptake after 56 hrs by scintillation counting
T2 sequence (whole entry): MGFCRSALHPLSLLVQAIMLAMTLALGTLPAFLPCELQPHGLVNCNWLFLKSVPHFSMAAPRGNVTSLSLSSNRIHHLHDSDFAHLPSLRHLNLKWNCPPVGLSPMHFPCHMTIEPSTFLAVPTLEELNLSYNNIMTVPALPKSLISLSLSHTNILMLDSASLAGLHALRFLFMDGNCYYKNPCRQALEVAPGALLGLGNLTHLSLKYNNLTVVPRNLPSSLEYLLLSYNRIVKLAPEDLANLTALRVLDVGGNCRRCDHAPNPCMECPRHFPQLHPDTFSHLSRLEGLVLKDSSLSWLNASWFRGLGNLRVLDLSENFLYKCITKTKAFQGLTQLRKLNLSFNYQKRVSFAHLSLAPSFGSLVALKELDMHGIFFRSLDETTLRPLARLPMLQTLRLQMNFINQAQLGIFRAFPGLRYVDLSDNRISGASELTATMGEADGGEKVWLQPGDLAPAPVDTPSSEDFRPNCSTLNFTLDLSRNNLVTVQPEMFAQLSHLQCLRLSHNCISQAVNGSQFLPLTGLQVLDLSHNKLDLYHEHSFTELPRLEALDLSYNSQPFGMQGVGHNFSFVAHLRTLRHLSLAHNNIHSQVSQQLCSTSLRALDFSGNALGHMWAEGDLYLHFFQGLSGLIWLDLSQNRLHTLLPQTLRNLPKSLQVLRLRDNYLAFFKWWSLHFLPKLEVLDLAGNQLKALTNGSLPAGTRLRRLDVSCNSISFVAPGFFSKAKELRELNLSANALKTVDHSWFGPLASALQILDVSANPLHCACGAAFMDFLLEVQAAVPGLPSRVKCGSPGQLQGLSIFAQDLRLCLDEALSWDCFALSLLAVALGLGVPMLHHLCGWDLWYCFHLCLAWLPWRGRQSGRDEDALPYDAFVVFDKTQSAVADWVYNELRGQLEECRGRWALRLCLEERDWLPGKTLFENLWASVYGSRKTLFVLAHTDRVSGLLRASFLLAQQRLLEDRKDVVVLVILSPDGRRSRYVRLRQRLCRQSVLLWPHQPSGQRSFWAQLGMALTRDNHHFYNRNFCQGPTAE
Outline: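 B cells were purified from human PBMCs (healthy volunteers), about 1 × 10⁵ cells, and stimulated with various agonist concentrations for 56 h. Cells were then pulsed with 0.75 μCi [³H]-thymidine and harvested 16 h later. Incorporation was counted by scintillation and reported as cpm.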

Activity [1]: Dose-dependent effect
Activity [3]: Dose-dependent effect
Activity [4]: Dose-dependent effect
Activity [5]: Dose-dependent effect
Structure (SMILES): Cc1cn([C@H]2C[C@H](OCCn3c(=O)n(CCO)c(=O)n(CCOP(=O)(S)O[C@H]4C[C@H](n5cc(C)c(=O)[nH]c5=O)O[C@@H]4COP(=O)(S)O[C@H]4[C@@H](O)[C@H](n5ccc(N)nc5=O)O[C@@H]4COP(=O)(S)O[C@H]4C[C@H](n5cc(C)c(=O)[nH]c5=O)O[C@@H]4COP(=O)(S)O[C@H]4C[C@H](n5cc(C)c(=O)[nH]c5=O)O[C@@H]4COP(=O)(S)O[C@H]4C[C@H](n5ccc6c(=O)[nH]c(N)nc65)O[C@@H]4COP(=O)(S)O[C@H]4[C@@H](O)[C@H](n5ccc(N)nc5=O)O[C@@H]4COP(=O)(S)O[C@H]4C[C@H](n5cc(C)c(=O)[nH]c5=O)O[C@@H]4COP(=O)(S)O[C@H]4[C@@H](O)[C@H](n5cnc6c(=O)[nH]c(N)nc65)O[C@@H]4COP(=O)(S)O[C@H]4C[C@H](n5cc(C)c(=O)[nH]c5=O)O[C@@H]4COP(=O)(S)O[C@H]4[C@@H](O)[C@H](n5ccc(N)nc5=O)O[C@@H]4COP(=O)(S)O[C@H]4C[C@H](n5cc(C)c(=O)[nH]c5=O)O[C@@H]4CO)c3=O)[C@@H](COP(=O)(S)O[C@H]3[C@@H](O)[C@H](n4ccc(N)nc4=O)O[C@@H]3COP(=O)(S)O[C@H]3C[C@H](n4cc(C)c(=O)[nH]c4=O)O[C@@H]3COP(=O)(S)O[C@H]3C[C@H](n4cc(C)c(=O)[nH]c4=O)O[C@@H]3COP(=O)(S)O[C@H]3C[C@H](n4ccc5c(=O)[nH]c(N)nc54)O[C@@H]3COP(=O)(S)O[C@H]3[C@@H](O)[C@H](n4ccc(N)nc4=O)O[C@@H]3COP(=O)(S)O[C@H]3C[C@H](n4cc(C)c(=O)[nH]c4=O)O[C@@H]3COP(=O)(S)O[C@H]3[C@@H](O)[C@H](n4cnc5c(=O)[nH]c(N)nc54)O[C@@H]3COP(=O)(S)O[C@H]3C[C@H](n4cc(C)c(=O)[nH]c4=O)O[C@@H]3COP(=O)(S)O[C@H]3[C@@H](O)[C@H](n4ccc(N)nc4=O)O[C@@H]3COP(=O)(S)O[C@H]3C[C@H](n4cc(C)c(=O)[nH]c4=O)O[C@@H]3CO)O2)c(=O)[nH]c1=O (stereo not given in full)
Activity [2]: Active
